Test results from ChEMBL document CHEMBL1121573, “2-(Aminomethyl)phenols, a new class of saluretic agents. 1. Effects of nuclear substitution” (J Med Chem, 1980).
Several values for one entry are separate records, joined by “and”; a condition that tells them apart may be missing. Equal entries are not always repeated.

Test system: Canis familiaris
Test: Oral diuretic activity was evaluated by measuring K+ excretion in dog at 10 mg/kg after ip administration (0-6 hr)
Assay type: ADME, organism-based, Canis lupus familiaris, Urine
Set-up: dose 10 mg/kg, route intraperitoneal
Conditions: in vivo
Method in brief: (§1)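 Spontaneous urine was pooled with bladder urine collected by catheterization at 6 h. Volume was measured and Na+, K+ and Cl− were determined by standard methods. Values are geometric means.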

Diuretic activity	SMILES
7.1	NS(=O)(=O)c1cc2c(cc1Cl)NCNS2(=O)=O [HYDROCHLOROTHIAZIDE]

Test system: Rattus norvegicus
Test: Oral diuretic activity was evaluated by measuring Cl- excretion in Rat at 27 mg/kg […] (0-5 hr)
Assay type: ADME, organism-based, Urine
Set-up: dose 27 mg/kg
Conditions: in vivo

Diuretic activity	SMILES
1.56	NS(=O)(=O)c1cc2c(cc1Cl)NCNS2(=O)=O [HYDROCHLOROTHIAZIDE]

Test system: Canis familiaris
Test: Compound administered intravenously at a dose of 5 mg/kg was evaluated for salidiuretic activity measured as sodium ion excretion in Dog; Value ranges from 600- 799
Assay type: ADME, organism-based, Canis lupus familiaris, Urine
Set-up: dose 5 mg/kg, route intravenous
Conditions: in vivo, iv
Method in brief: (§2)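 Conditioned female mongrel dogs, postabsorptive, water-loaded (500 mL po) 1 h before sodium pentobarbital anesthesia (30 mg/kg iv). Bladder catheter; creatinine 4 g sc; phosphate–mannitol buffer pH 7.4 infused (3.0 mL/min) throughout. […] Urine Na+ measured; response scored 0–6.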

Diuretic activity	SMILES
600	CCCc1cc(I)c(O)c(CN)c1.Cl

Test system: Canis familiaris
Test: Compound administered intravenously was evaluated for salidiuretic activity measured as sodium ion excretion in Dog; Value ranges from 100-249
Assay type: ADME, organism-based, Canis lupus familiaris, Urine
Conditions: in vivo, iv
Method in brief: as §2

Diuretic activity	SMILES
100	CCc1ccc(O)c(CN)c1.Cl
100	CCCC(=O)c1cc(C)c(O)c(CN)c1.Cl

Test system: Rattus norvegicus
Test: Maximum fall in mean arterial blood pressure was measured in SH rats when compound was administered at 10 mg/kg perorally
Assay type: functional
Conditions: route oral

SMILES	MAP [mmHg]
NS(=O)(=O)c1cc2c(cc1Cl)NCNS2(=O)=O [HYDROCHLOROTHIAZIDE]	14

Test system: Rattus norvegicus
Test: Maximum fall in mean arterial blood pressure was measured in SH rats when compound was administered at 20 mg/kg perorally
Assay type: functional
Conditions: route oral

SMILES	MAP [mmHg]
NS(=O)(=O)c1cc2c(cc1Cl)NCNS2(=O)=O [HYDROCHLOROTHIAZIDE]	25

Test system: Canis familiaris
Test: Oral diuretic activity was evaluated by measuring Na+ excretion in dog at 1 mg/kg after ip administration (0-6 hr)
Assay type: ADME, organism-based, Canis lupus familiaris, Urine
Set-up: dose 1 mg/kg, route intraperitoneal
Conditions: in vivo
Method in brief: as §1

Diuretic activity	SMILES
16.4	NS(=O)(=O)c1cc2c(cc1Cl)NCNS2(=O)=O [HYDROCHLOROTHIAZIDE]

Test system: Canis familiaris
Test: Oral diuretic activity was evaluated by measuring Na+ excretion in dog at 5 mg/kg after ip administration (0-6 hr)
Assay type: ADME, organism-based, Canis lupus familiaris, Urine
Set-up: dose 5 mg/kg, route intraperitoneal
Conditions: in vivo
Method in brief: as §1

Diuretic activity	SMILES
18.8	NS(=O)(=O)c1cc2c(cc1Cl)NCNS2(=O)=O [HYDROCHLOROTHIAZIDE]

Test system: Canis familiaris
Test: Salidiuretic activity in dog following i.v. dosing at 5 mg/kg
Assay type: functional, Canis lupus familiaris, Urine
Set-up: unit not given beside the values
Conditions: route intravenous
Method in brief: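 Conditioned female mongrel dogs, postabsorptive, got a 500 mL oral water load 1 h before pentobarbital anesthesia (30 mg/kg iv). After replicate 15-min control collections, compound was given as an iv stat injection.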

SMILES	Diuretic activity
NS(=O)(=O)c1cc2c(cc1Cl)NCNS2(=O)=O [HYDROCHLOROTHIAZIDE]	250

Test system: Canis familiaris
Test: Oral diuretic activity was evaluated by measuring Cl- excretion in dog at 0.3 mg/kg after […] (0-6 hr)
Assay type: ADME, organism-based, Canis lupus familiaris, Urine
Set-up: dose 0.3 mg/kg, route intraperitoneal
Conditions: in vivo

Diuretic activity	SMILES
8.57	NS(=O)(=O)c1cc2c(cc1Cl)NCNS2(=O)=O [HYDROCHLOROTHIAZIDE]

Test system: Canis familiaris
Test: Oral diuretic activity was evaluated by measuring Cl- excretion in dog at 10 mg/kg after […] (0-6 hr)
Assay type: ADME, organism-based, Canis lupus familiaris, Urine
Set-up: dose 10 mg/kg, route intraperitoneal
Conditions: in vivo

Diuretic activity	SMILES
22.9	NS(=O)(=O)c1cc2c(cc1Cl)NCNS2(=O)=O [HYDROCHLOROTHIAZIDE]

Test system: Rattus norvegicus
Test: Compound administered orally at a dose of 81 mg/kg was evaluated for salidiuretic activity measured as sodium ion excretion in Rat
Assay type: ADME, organism-based, Urine
Set-up: dose 81 mg/kg, route oral; unit not given beside the values
Conditions: in vivo, po
Method in brief: (§3)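 Female Charles-River rats (150–170 g), overnight on sugar diet with water ad libitum. Compound dissolved in DMF, diluted with water containing Tween 80 (final 4% DMF), given po in 5.0 mL; concurrent vehicle placebo. Three rats per metabolism cage; 0–5 h urine analysed for Na+, K+, Cl-. Values: mequiv × 100 per cage, geometric means of three cages per dose; scored 0–6 by Na+.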

Diuretic activity	SMILES
2.4	CCCc1cc(I)c(O)c(CN)c1.Cl
1.5	CCc1ccc(O)c(CN)c1.Cl
2.4	NS(=O)(=O)c1cc2c(cc1Cl)NCNS2(=O)=O [HYDROCHLOROTHIAZIDE]

Test system: Rattus norvegicus
Test: Oral diuretic activity was evaluated by measuring K+ excretion in Rat at 3 mg/kg […] (0-5 hr)
Assay type: ADME, organism-based, Urine
Set-up: dose 3 mg/kg
Conditions: not given
Method in brief: (§4)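 Female Charles-River rats (150–170 g) were kept overnight on a sugar diet with water ad libitum. Test substance was dissolved in DMF and diluted with water containing Tween 80 to a final 4% DMF vehicle, then given po in 5.0 mL. Rats were housed three per metabolism cage, and 0–5 h urine was assayed for Na⁺, K⁺ and Cl⁻ alongside concurrent placebo groups. Values are mequiv × 100 per cage, geometric means of three cages per dose.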

Diuretic activity	SMILES
0.34	NS(=O)(=O)c1cc2c(cc1Cl)NCNS2(=O)=O [HYDROCHLOROTHIAZIDE]

Test system: Canis familiaris
Test: Oral diuretic activity was evaluated by measuring Cl- excretion in dog at 5 mg/kg after […] (0-6 hr)
Assay type: ADME, organism-based, Canis lupus familiaris, Urine
Set-up: dose 5 mg/kg, route intraperitoneal
Conditions: in vivo

Diuretic activity	SMILES
26.3	NS(=O)(=O)c1cc2c(cc1Cl)NCNS2(=O)=O [HYDROCHLOROTHIAZIDE]

Test system: Canis familiaris
Test: Oral diuretic activity was evaluated by measuring Na+ excretion in dog at 0.3 mg/kg after ip administration (0-6 hr)
Assay type: ADME, organism-based, Canis lupus familiaris, Urine
Set-up: dose 0.3 mg/kg, route intraperitoneal
Conditions: in vivo
Method in brief: as §1

Diuretic activity	SMILES
5.4	NS(=O)(=O)c1cc2c(cc1Cl)NCNS2(=O)=O [HYDROCHLOROTHIAZIDE]

Test system: Rattus norvegicus
Test: Oral diuretic activity was evaluated by measuring K+ excretion in Rat at 81 mg/kg after […] (0-5 hr)
Assay type: ADME, organism-based, Urine
Set-up: dose 81 mg/kg
Conditions: not given
Method in brief: as §4

Diuretic activity	SMILES
0.37	NS(=O)(=O)c1cc2c(cc1Cl)NCNS2(=O)=O [HYDROCHLOROTHIAZIDE]

Test system: Canis familiaris
Test: Oral diuretic activity was evaluated by measuring K+ excretion in dog at 5 mg/kg after ip administration (0-6 hr)
Assay type: ADME, organism-based, Canis lupus familiaris, Urine
Set-up: dose 5 mg/kg, route intraperitoneal
Conditions: in vivo
Method in brief: as §1

Diuretic activity	SMILES
7.4	NS(=O)(=O)c1cc2c(cc1Cl)NCNS2(=O)=O [HYDROCHLOROTHIAZIDE]

Test system: Rattus norvegicus
Test: Oral diuretic activity was evaluated by measuring K+ excretion in Rat at 27 mg/kg […] (0-5 hr)
Assay type: ADME, organism-based, Urine
Set-up: dose 27 mg/kg
Conditions: not given
Method in brief: as §4

Diuretic activity	SMILES
0.34	NS(=O)(=O)c1cc2c(cc1Cl)NCNS2(=O)=O [HYDROCHLOROTHIAZIDE]

Test system: Canis familiaris
Test: Oral diuretic activity was evaluated by measuring Na+ excretion in dog at 10 mg/kg after ip administration (0-6 hr)
Assay type: ADME, organism-based, Canis lupus familiaris, Urine
Set-up: dose 10 mg/kg, route intraperitoneal
Conditions: in vivo
Method in brief: as §1

Diuretic activity	SMILES
19.6	NS(=O)(=O)c1cc2c(cc1Cl)NCNS2(=O)=O [HYDROCHLOROTHIAZIDE]

Test system: Rattus norvegicus
Test: Maximum fall in mean arterial blood pressure was measured in SH rats when compound was administered at 40 mg/kg perorally
Assay type: functional
Conditions: route oral

SMILES	MAP [mmHg]
NS(=O)(=O)c1cc2c(cc1Cl)NCNS2(=O)=O [HYDROCHLOROTHIAZIDE]	26

Organism: Rattus norvegicus
Test: Time taken for the decrease in arterial pressure was measured
Assay type: functional, Artery
Conditions: not given

SMILES	Duration
NS(=O)(=O)c1cc2c(cc1Cl)NCNS2(=O)=O [HYDROCHLOROTHIAZIDE]	>8 h and 12 h

Test system: Rattus norvegicus
Test: Oral diuretic activity was evaluated by measuring Cl- excretion in Rat at 3 mg/kg […] (0-5 hr)
Assay type: ADME, organism-based, Urine
Set-up: dose 3 mg/kg, route intraperitoneal
Conditions: in vivo

Diuretic activity	SMILES
1.54	NS(=O)(=O)c1cc2c(cc1Cl)NCNS2(=O)=O [HYDROCHLOROTHIAZIDE]

Test system: not listed separately
Test: Compound administered orally at a dose of 5 mg/kg was evaluated for salidiuretic activity measured as sodium ion excretion in Rat
Assay type: organism-based
Set-up: dose 5 mg/kg
Conditions: Urine
Method in brief: as §3

SMILES	Diuretic activity
CCCc1cc(I)c(O)c(CN)c1.Cl	0.4
CCc1ccc(O)c(CN)c1.Cl	0.3
NS(=O)(=O)c1cc2c(cc1Cl)NCNS2(=O)=O [HYDROCHLOROTHIAZIDE]	0.4

Test system: not listed separately
Test: Evaluated for salidiuretic activity measured as sodium ion excretion in Rat, administered orally at a dose of 16.5 mg/kg
Assay type: organism-based
Set-up: dose 16.5 mg/kg
Conditions: Urine
Method in brief: as §3

SMILES	Diuretic activity
CCCc1cc(I)c(O)c(CN)c1.Cl	0.6
CCc1ccc(O)c(CN)c1.Cl	0.5
NS(=O)(=O)c1cc2c(cc1Cl)NCNS2(=O)=O [HYDROCHLOROTHIAZIDE]	0.6

Test system: Canis familiaris
Test: Oral diuretic activity was evaluated by measuring K+ excretion in dog at 1 mg/kg after ip administration (0-6 hr)
Assay type: ADME, organism-based, Canis lupus familiaris, Urine
Set-up: dose 1 mg/kg, route intraperitoneal
Conditions: in vivo
Method in brief: as §1

Diuretic activity	SMILES
4.8	NS(=O)(=O)c1cc2c(cc1Cl)NCNS2(=O)=O [HYDROCHLOROTHIAZIDE]

Test system: Canis familiaris
Test: Oral diuretic activity was evaluated by measuring Cl- excretion in dog at 1 mg/kg after […] (0-6 hr)
Assay type: ADME, organism-based, Canis lupus familiaris, Urine
Set-up: dose 1 mg/kg, route intraperitoneal
Conditions: in vivo

Diuretic activity	SMILES
22	NS(=O)(=O)c1cc2c(cc1Cl)NCNS2(=O)=O [HYDROCHLOROTHIAZIDE]

Test system: Rattus norvegicus
Test: Oral diuretic activity was evaluated by measuring Na+ excretion in Rat at 9 mg/kg after […] (0-5 hr)
Assay type: ADME, organism-based, Urine
Set-up: dose 9 mg/kg
Conditions: in vivo, ip
Method in brief: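 Female Charles-River rats (150–170 g) were kept overnight on a sugar diet with water ad libitum. Compound was dissolved in DMF, then diluted with water containing Tween 80 (3 drops/100 mL) to a final 4% DMF, and given po in 5.0 mL. Rats were housed three per metabolism cage. Urine from 0–5 h was analysed for Na+, K+ and Cl−, with concurrent placebo controls. Values are mequiv × 100 per cage, geometric mean of three cages per dose.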

Diuretic activity	SMILES
1.12	NS(=O)(=O)c1cc2c(cc1Cl)NCNS2(=O)=O [HYDROCHLOROTHIAZIDE]

Test system: Rattus norvegicus
Test: Oral diuretic activity was evaluated by measuring K+ excretion in Rat at 9 mg/kg […] (0-5 hr)
Assay type: ADME, organism-based, Urine
Set-up: dose 9 mg/kg
Conditions: not given
Method in brief: as §4

Diuretic activity	SMILES
0.38	NS(=O)(=O)c1cc2c(cc1Cl)NCNS2(=O)=O [HYDROCHLOROTHIAZIDE]

Test system: Canis familiaris
Test: Oral diuretic activity was evaluated by measuring K+ excretion in dog at 0.3 mg/kg after […] (0-6 hr)
Assay type: ADME, organism-based, Canis lupus familiaris, Urine
Set-up: dose 0.3 mg/kg, route intraperitoneal
Conditions: in vivo

Diuretic activity	SMILES
1.98	NS(=O)(=O)c1cc2c(cc1Cl)NCNS2(=O)=O [HYDROCHLOROTHIAZIDE]

Test system: Rattus norvegicus
Test: Evaluated for salidiuretic activity measured as sodium ion excretion in Rat, administered orally at a dose of 50 mg/kg
Assay type: functional, Urine
Set-up: unit not given beside the values
Conditions: route oral
Method in brief: as §3

SMILES	Diuretic activity
CCCc1cc(I)c(O)c(CN)c1.Cl	1.8
CCc1ccc(O)c(CN)c1.Cl	1.2
NS(=O)(=O)c1cc2c(cc1Cl)NCNS2(=O)=O [HYDROCHLOROTHIAZIDE]	1.8
